Test results published in ChEMBL document CHEMBL1141109, “Synthesis of an estrogen receptor beta-selective radioligand: 5-[18F]fluoro-(2R,3S)-2,3-bis(4-hydroxyphenyl)pentanenitrile and comparison of in vivo distribution with 16alpha-[18F]fluoro-17beta-estradiol” (J Med Chem, 2005).
Blank lines part the entries; values can stand above or below the compound they belong to.

Key:
[1] = Biodistribution of [18F]FES in beta estrogen receptor knock out mouse uterus after 2 h; (n=3); type: ADME, organism-based; conditions: in vivo
[2] = Biodistribution of [18F]FES in beta estrogen receptor knock out mouse ovaries after 30 min; (n=3); type: ADME, organism-based, Female gonad; conditions: in vivo, 0.5 h
[3] = Biodistribution of [18F]FES in beta estrogen receptor knock out mouse ovaries after 1 h; (n=3); type: ADME, organism-based, Female gonad; conditions: in vivo
[4] = Biodistribution of [18F]FES in beta estrogen receptor knock out mouse muscle after 2 h; (n=3); type: ADME, organism-based, Muscle tissue; conditions: in vivo
[5] = Biodistribution of [18F]FES in alpha estrogen receptor knock out mouse spleen after 1 h; (n=3); type: ADME, organism-based; conditions: in vivo
[6] = Biodistribution of [18F]FES in alpha estrogen receptor knock out mouse kidney after 1 h; (n=3); type: ADME, organism-based; conditions: in vivo
Outline: (§1)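 Female αERKO mice were rested 48 h after shipping and fed estrogen-free chow. They were staged by daily vaginal smears and studied in diestrus. Each received 13 µCi [18F]FES in 100 µL 10% ethanol/saline and was sacrificed at 30 min, 1 h or 2 h (n = 3 per time). Tissue uptake is given as %ID/g ± SD.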

[7] = Biodistribution of [18F]FES in beta estrogen receptor knock out mouse liver after 30 min(n=2); mice in nonestrus stage; type: ADME, organism-based; conditions: in vivo, 0.5 h
[8] = Biodistribution of [18F]FES in beta estrogen receptor knock out mouse liver after 1 h; (n=3); type: ADME, organism-based; conditions: in vivo
[9] = Biodistribution of [18F]FES in alpha estrogen receptor knock out mouse bone after 1 h; (n=3); type: ADME, organism-based, Bone element; conditions: in vivo; outline: as §1
[10] = Biodistribution of [18F]FES in beta estrogen receptor knock out mouse blood after 30 min(n=2); mice in nonestrus stage; type: ADME, organism-based; conditions: in vivo, 0.5 h
[11] = Biodistribution of [18F]FES in beta estrogen receptor knock out mouse brain after 30 min(n=2); mice in nonestrus stage; type: ADME, organism-based; conditions: in vivo, 0.5 h
[12] = Biodistribution of [18F]FES in alpha estrogen receptor knock out mouse fat after 30 min; (n=3); type: ADME, organism-based, Adipose tissue; conditions: in vivo, 0.5 h; outline: as §1
[13] = Biodistribution of [18F]FES in alpha estrogen receptor knock out mouse liver after 2 h; (n=3); type: ADME, organism-based; conditions: in vivo; outline: as §1
[14] = Biodistribution of [18F]FES in beta estrogen receptor knock out mouse heart after 1 h; (n=3); type: ADME, organism-based; conditions: in vivo
[15] = Biodistribution of [18F]FES in beta estrogen receptor knock out mouse kidney after 30 min; (n=3); type: ADME, organism-based; conditions: in vivo, 0.5 h
[16] = Biodistribution of [18F]FES in beta estrogen receptor knock out mouse thymus after 30 min(n=2); mice in nonestrus stage; type: ADME, organism-based; conditions: in vivo, 0.5 h
[17] = Biodistribution of [18F]FES in beta estrogen receptor knock out mouse heart after 30 min(n=2); mice in nonestrus stage; type: ADME, organism-based; conditions: in vivo, 0.5 h
[18] = Biodistribution of [18F]FEDPN in rat heart after 30 min when given in tail vein; (n=5); type: ADME, organism-based; conditions: in vivo, iv, 0.5 h
Outline: (§2)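 Immature female Sprague–Dawley rats (<25 days old) under isoflurane/O2 got 20 µCi tracer in 150 µL 20% ethanol/saline by tail vein. […] Rats were killed at 30 min, 1 h or 2 h. Organs were blotted, weighed and gamma-counted against an injectate standard. Data are %ID/g ± SD, five rats per point.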

[19] = Biodistribution of [18F]-FEDPN in rat kidney after 1 hr when given in tail vein; (n=5); type: ADME, organism-based; conditions: in vivo, iv
Outline: (§3)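 Immature female Sprague–Dawley rats (<25 days old) anesthetized with isoflurane/O2. Given 20 µCi tracer by tail vein in 150 µL of 20% ethanol/saline. […] Killed at 30 min, 1 h or 2 h. Blood and organs blotted, weighed and gamma-counted against a standard dilution of the injectate. Reported as %ID/g ± SD, n=5.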

[20] = Biodistribution of [18F]-FEDPN in rat heart after 1 hr when given in tail vein; (n=5); type: ADME, organism-based; conditions: in vivo, iv; outline: as §3
[21] = Biodistribution of [18F]FEDPN in alpha estrogen receptor knock out mouse kidney after 1 h; (n=3); type: ADME, organism-based; conditions: in vivo
Outline: (§4)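 ERKO female mice (αERKO or βERKO), rested 48 h after shipping, placed on estrogen-free chow, and staged by daily vaginal smears. Injected in a nonestrous stage with 11 µCi [18F]FEDPN in 130 µL of 10% ethanol/saline. Killed at 30 min, 1 h or 2 h. Organs counted and reported as %ID/g ± SD, three animals per point.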

[22] = Biodistribution of [18F]FEDPN in alpha estrogen receptor knock out mouse liver after 30 min; (n=3); type: ADME, organism-based; conditions: in vivo, 0.5 h; outline: as §4
[23] = Biodistribution of [18F]FEDPN in alpha estrogen receptor knock out mouse liver after 1 h; (n=3); type: ADME, organism-based; conditions: in vivo; outline: as §4
[24] = Biodistribution of [18F]FEDPN in beta estrogen receptor knock out mouse heart after 30 min; (n=3); type: ADME, organism-based; conditions: in vivo, 0.5 h
Outline: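 αERKO and βERKO mice, staged by daily vaginal smears and kept on estrogen-free chow, were studied in a nonestrous stage. Each mouse received 11 μCi of tracer in 130 μL of 10% ethanol/saline. Mice were killed at 30 min, 1 h or 2 h (n = 3 each). Organs were removed, blotted, weighed and gamma-counted against an injectate standard. Uptake is given as %ID/g ± SD.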

[25] = Biodistribution of [18F]-FEDPN in rat thymus after 1 hr when given in tail vein; (n=5); type: ADME, organism-based; conditions: in vivo, iv; outline: as §3
[26] = Biodistribution of [18F]FEDPN in rat muscle after 1 h when given in tail vein; (n=5); type: ADME, organism-based, Muscle tissue; conditions: in vivo, iv; outline: as §2
[27] = Biodistribution of [18F]FEDPN in alpha estrogen receptor knock out mouse fat after 2 h; (n=3); type: ADME, organism-based, Adipose tissue; conditions: in vivo; outline: as §4
[28] = Biodistribution of [18F]FEDPN in rat spleen after 1 h when given in tail vein; (n=5); type: ADME, organism-based; conditions: in vivo, iv; outline: as §2
[29] = Biodistribution of [18F]-FEDPN in alpha estrogen receptor knock out mouse ovaries after 1 h; (n=3); type: ADME, organism-based, Female gonad; conditions: in vivo; outline: as §4
[30] = Biodistribution of [18F]FEDPN in rat liver after 30 min when given in tail vein; (n=5); type: ADME, organism-based; conditions: in vivo, iv, 0.5 h; outline: as §2
[31] = Biodistribution of [18F]-FEDPN in rat heart after 2 hr when given in tail vein; (n=5); type: ADME, organism-based; conditions: in vivo, iv; outline: as §3
[32] = Biodistribution of [18F]FEDPN in alpha estrogen receptor knock out mouse fat after 1 h; (n=3); type: ADME, organism-based, Adipose tissue; conditions: in vivo; outline: as §4
[33] = Biodistribution of [18F]FEDPN in beta estrogen receptor knock out mouse uterus after 2 h; (n=3); type: ADME, organism-based; conditions: in vivo
Outline: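 αERKO and βERKO mice were fed estrogen-free chow and staged by daily vaginal smears. Mice in a nonestrous stage each received 11 µCi tracer in 130 µL 10% ethanol/saline. Organs were taken at 30 min, 1 h or 2 h and gamma-counted. Uptake is expressed as %ID/g ± SD, three animals per point.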

[34] = Biodistribution of [18F]FEDPN in alpha estrogen receptor knock out mouse fat after 30 min; (n=3); type: ADME, organism-based, Adipose tissue; conditions: in vivo, 0.5 h; outline: as §4
[35] = Biodistribution of [18F]FEDPN in alpha estrogen receptor knock out mouse brain after 30 min; (n=3); type: ADME, organism-based; conditions: in vivo, 0.5 h; outline: as §4
[36] = Biodistribution of [18F]-FEDPN in rat uterus after 1 hr when given in tail vein; (n=5); type: ADME, organism-based; conditions: in vivo, iv; outline: as §3
[37] = Biodistribution of [18F]-FEDPN in rat fat after 30 min when given in tail vein; (n=5); type: ADME, organism-based, Adipose tissue; conditions: in vivo, iv, 0.5 h; outline: as §3
[38] = Biodistribution of [18F]-FEDPN in alpha estrogen receptor knock out mouse spleen after 1 h; (n=3); type: ADME, organism-based; conditions: in vivo; outline: as §4

Biodistribution [1]: 9.23 %ID/g
Biodistribution [2]: 6.54 %ID/g
Biodistribution [3]: 5.61 %ID/g
Biodistribution [4]: 0.54 %ID/g
Biodistribution [5]: 0.19 %ID/g
Biodistribution [6]: 1.07 %ID/g
Biodistribution [7]: 7.91 %ID/g
Biodistribution [8]: 5.85 %ID/g
Biodistribution [9]: 0.24 %ID/g
Biodistribution [10]: 0.73 %ID/g
Biodistribution [11]: 0.81 %ID/g
Biodistribution [12]: 1.51 %ID/g
Biodistribution [13]: 3.67 %ID/g
Biodistribution [14]: 0.46 %ID/g
Biodistribution [15]: 3.83 %ID/g
Biodistribution [16]: 1.65 %ID/g
Biodistribution [17]: 0.95 %ID/g
Compound: C[C@]12CC[C@@H]3c4ccc(O)cc4CC[C@H]3[C@@H]1C[C@@H](F)[C@@H]2O [FLUOROESTRADIOL]

Biodistribution [18]: 0.49 %ID/g
Biodistribution [19]: 1.75 %ID/g
Biodistribution [20]: 0.29 %ID/g
Biodistribution [21]: 2.97 %ID/g
Biodistribution [22]: 3.7 %ID/g
Biodistribution [23]: 3.8 %ID/g
Biodistribution [24]: 1.6 %ID/g
Biodistribution [25]: 0.29 %ID/g
Biodistribution [26]: 0.22 %ID/g
Biodistribution [27]: 0.09 %ID/g
Biodistribution [28]: 0.16 %ID/g
Biodistribution [29]: 0.52 %ID/g
Biodistribution [30]: 1.42 %ID/g
Biodistribution [31]: 0.11 %ID/g
Biodistribution [32]: 0.27 %ID/g
Biodistribution [33]: 0.31 %ID/g
Biodistribution [34]: 0.57 %ID/g
Biodistribution [35]: 0.96 %ID/g
Biodistribution [36]: 0.74 %ID/g
Biodistribution [37]: 0.57 %ID/g
Biodistribution [38]: 0.61 %ID/g
Compound: N#C[C@H](c1ccc(O)cc1)[C@@H](CCF)c1ccc(O)cc1
